The list is not random: actives were taken first. Their share in the collection is about 4.7%.
RGS4 pot: potentiators or activators of RGS4; HEK293 M3R/inducible RGS4, carbachol calcium flux Fluo4; hits give low values; B-score at 10 µM; 0.92% of 310,000 active; AID 463111;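 active = B-score of the integrated calcium signal more than 4 SD below the library mean, with starting fluorescence not abnormally high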;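 also: negative B-score means reduced calcium response which marks RGS4 activation or potentiation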
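test system = M3R-expressing HEK293 line, RGS4 induced by doxycycline | probe or stimulus = carbachol at ECmax as muscarinic agonist stimulus | timing = dye loading 30 min 37 °C, buffer rest 30 min RT | signal = calcium dye Fluo4 fluorescence | evaluation = B score from integrated fluorescence ratio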
MrgX1 PAM: human MrgX1 positive allosteric modulation, primary screen; Q96LB2; MrgX1-HEK293, Fluo-4 calcium flux, FDSS; hits give high values; B-score at 10 µM; 0.63% of 310,000 active;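 active = plate-corrected calcium response at least 3 library SD above typical, normal starting fluorescence, not activating the receptor alone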;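 also: compound read alongside a low EC10 to EC30 dose of BAM8-22 agonist; peak minus trough fluorescence over baseline measured at the second addition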
MrgX1 antag: antagonists of human MrgX1 receptor; Q96LB2; MRGX1-HEK293 calcium flux, Fluo-4, BAM8-22 antagonism; hits give low values; B-score at 10 µM; AID 588676; 1.3% of 310,000 active;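 active = calcium-response B-score plate-corrected more than 3 library SD below zero, starting fluorescence within 5 deviations, no agonist response on first addition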;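 also: peak minus trough fluorescence over baseline after final BAM8-22 challenge near maximal dose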
MrgX1 agonist: human MrgX1 receptor agonism, primary screen. 0.44% of 310,000 active. B-score at 10 µM. AID 588627. Q96LB2. MrgX1-HEK293 cells, Fluo-4 calcium fluorescence, agonist mode; hits give high values;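 active = calcium response B-score plate-corrected fluorescence ratio at least 3 library SD, with starting fluorescence B-score inside 5 SD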
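System – MrgX1-expressing HEK293 cells · Incubation – cells plated overnight, dye loaded 0.5 h 37 °C, 0.5 h room temperature · Technique – kinetic Fluo-4 NW fluorescence of intracellular calcium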
RGS4 inh: inhibitors of human RGS4. P49798. HEK293 M3R/RGS4 inducible, Fluo-4 calcium flux; hits give high values; triggered by carbachol at its EC20. B-score at 10 µM. 0.45% of 310,000 active;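 active = B-score, a plate-corrected calcium signal, over three deviations above library mean, with baseline fluorescence within five deviations of library mean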;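 also: RGS4 expression induced by doxycycline in cells with stable M3 receptor; B-score is computed from the integrated fluorescence ratio over baseline after carbachol; higher B-score means a larger calcium signal and so more RGS4 inhibition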
KCC2 mod: modulators of human KCC2 chloride dependent transport | 2.2% of 190,000 active | B-score of Tl+ flux slope (higher = more flux/activation; lower = inhibition) at 10 µM | Q9H2X9 | KCC2 cells, thallium flux FluoZin-2 fluorescence;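 active = thallium flux slope and its plate-corrected score both differing from the plate sample mean at a set confidence after two filtering rounds, in either direction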;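 also: slope of fluorescence scaled to starting intensity during 10 to 20 s after thallium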
Target sequence (Q9H2X9 whole entry, looked up): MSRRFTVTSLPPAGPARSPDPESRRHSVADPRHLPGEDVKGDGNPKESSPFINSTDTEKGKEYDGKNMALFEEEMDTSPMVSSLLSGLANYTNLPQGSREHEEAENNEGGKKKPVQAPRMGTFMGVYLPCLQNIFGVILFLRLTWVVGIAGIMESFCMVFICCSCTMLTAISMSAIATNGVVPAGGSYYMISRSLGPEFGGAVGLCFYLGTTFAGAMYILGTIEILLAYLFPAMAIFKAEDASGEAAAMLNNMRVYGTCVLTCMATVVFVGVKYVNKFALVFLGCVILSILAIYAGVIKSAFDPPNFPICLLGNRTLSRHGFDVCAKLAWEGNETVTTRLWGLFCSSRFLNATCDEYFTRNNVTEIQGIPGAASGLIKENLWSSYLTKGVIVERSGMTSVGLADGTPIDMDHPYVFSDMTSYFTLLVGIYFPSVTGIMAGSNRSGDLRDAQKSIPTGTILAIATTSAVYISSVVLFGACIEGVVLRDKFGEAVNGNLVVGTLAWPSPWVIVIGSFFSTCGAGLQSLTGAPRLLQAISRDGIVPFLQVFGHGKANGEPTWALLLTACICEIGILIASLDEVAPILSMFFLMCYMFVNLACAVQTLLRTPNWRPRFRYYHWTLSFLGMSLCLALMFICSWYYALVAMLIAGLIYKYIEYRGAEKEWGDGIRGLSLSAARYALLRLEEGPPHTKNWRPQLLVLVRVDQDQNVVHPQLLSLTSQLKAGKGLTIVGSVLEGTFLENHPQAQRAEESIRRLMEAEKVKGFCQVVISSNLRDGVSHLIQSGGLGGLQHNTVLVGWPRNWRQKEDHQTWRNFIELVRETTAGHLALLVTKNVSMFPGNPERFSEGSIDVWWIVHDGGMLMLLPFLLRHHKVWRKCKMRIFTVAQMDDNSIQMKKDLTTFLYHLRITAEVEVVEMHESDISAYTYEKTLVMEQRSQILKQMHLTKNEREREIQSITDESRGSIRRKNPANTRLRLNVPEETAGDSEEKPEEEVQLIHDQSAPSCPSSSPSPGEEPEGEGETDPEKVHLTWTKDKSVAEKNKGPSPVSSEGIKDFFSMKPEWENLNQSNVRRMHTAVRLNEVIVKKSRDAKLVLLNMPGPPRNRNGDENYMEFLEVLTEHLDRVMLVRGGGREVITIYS
KCC2 secondary: KCC2 (human) modulation, secondary assay | shares compounds with KCC2 mod | HEK293-KCC2, thallium flux, FluoZin2 fluorescence; hits give high values | normalised thallium flux (F/F0 slope) at 10 µM | 15% of 3,700 active | AID 1713;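 active = thallium flux slope above the same plate's solvent-only control mean plus 3 SD; inconclusive = the two replicate wells disagree; inactive = no significant difference from solvent-only control wells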
KCC2 bumet counter: thallium flux persisting under bumetanide in KCC2 cells, counter-screen secondary assay | shares compounds with KCC2 mod | HEK293-KCC2 + bumetanide/ouabain, thallium flux FluoZin2; hits give high values | normalized thallium flux at 10 µM | 49% of 3,700 active | AID 1714;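 active = thallium entry rate above the same plate's blocked-transporter control wells by more than 3 SD; inconclusive = the two repeat wells disagree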;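 also: raw slope of fluorescence over initial fluorescence between 10 and 20 s after thallium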
KCC2 secondary2: confirmation of human KCC2 transport modulators; 23% of 3,700 active; AID 1715; normalized thallium flux at 10 µM; shares compounds with KCC2 mod; HEK293-KCC2, thallium flux FluoZin2 fluorescence; actives lie on both sides; F/F0 rise rate, 10–20 s post-thallium;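 active = thallium flux slope more than 3 SD above or below the plate's solvent-only control mean, mostly below; inconclusive = the two repeat wells disagreed; inactive = no significant shift from solvent-only controls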;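 also: raw slope with 0.1% DMSO as baseline and bumetanide as block control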
HEK293 Tl flux: counter-screen for KCC2 modulators: effect in parental HEK293 cells; shares compounds with KCC2 mod; thallium flux FluoZin2, ouabain; baseline-ratio fluorescence slope, 10–20 s after thallium; thallium flux rate (normalised fluorescence) at 10 µM; 46% of 3,700 active; AID 1716;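 active = thallium flux rate significantly above the same plate's solvent-only control wells, beyond their mean plus 3 SD; inconclusive = the two replicate wells gave conflicting results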
KCC2 retest ouab: confirmation of human KCC2 modulators with ouabain. raw Tl+ flux slope (below DMSO = inhibition, above = activation) at 10 µM. AID 1717. HEK293-KCC2, thallium flux FluoZin2 fluorescence; bidirectional: low = inhibitor, high = activator. shares compounds with KCC2 mod. 48% of 3,700 active;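 active = thallium flux slope beyond 3 SD from same-plate DMSO control mean in most replicates, usually higher, sometimes lower; inconclusive = repeat tests gave conflicting results; inactive = no significant difference from controls in most replicates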;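 also: slope of initial-normalized fluorescence between seconds 10 and 20 after thallium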
HEK293 Tl flux2: parental HEK flux effect, counter-screen 2 | HEK293 parental, thallium flux FluoZin-2 fluorescence slope | 33% of 3,700 active | shares compounds with KCC2 mod | thallium flux slope at 10 µM | AID 1718;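 active = thallium flux slope above the same plate's solvent-control mean plus 3 SD in both duplicate wells; inconclusive = duplicate wells that disagreed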;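 also: run without ouabain in cells lacking the KCC2 cotransporter; slope of fluorescence scaled to its starting value between 10 and 20 s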
Numbers without * were called inactive; i = inactive; u = inconclusive; x = not tested or not shown.

SMILES | RGS4 pot | MrgX1 PAM | MrgX1 antag | MrgX1 agonist | RGS4 inh | KCC2 mod | KCC2 secondary | KCC2 bumet counter | KCC2 secondary2 | HEK293 Tl flux | KCC2 retest ouab | HEK293 Tl flux2
O=C(CN(CCc1ccccc1)C(=O)Cn1nnc(-c2cccs2)n1)NCc1ccco1 | i | i | i | i | i | -4.1* | 0.0053 | 0.005 | 0.024* | 0.0069 | u | 0.0098
CCCCOc1ccc(C(=O)OCC(=O)N2CCOCC2)cc1 | i | i | i | i | i | x | x | x | x | x | x | x
S=C(Nc1ccccc1)Nc1cccc(Cl)c1Cl | i | i | i | i | i | 17* | 0.0053 | 0.016* | 0.032 | 0.012* | u | 0.014*
CCOC(=O)Cc1csc(NC(=S)NC(=O)c2cccc([N+](=O)[O-])c2)n1 | i | i | i | i | i | 9.6* | 0.014* | 0.034* | 0.036 | 0.014* | 0.034* | 0.011
OCC1(Cc2ccc(F)cc2)CCCN(CCCC(F)(F)F)C1 (configuration not stated) | i | i | i | i | i | x | x | x | x | x | x | x
Cn1c(=O)c2c(nc(NCC3CCCO3)n2Cc2cccc(Br)c2)n(C)c1=O (configuration not stated) | i | i | i | i | i | -7.6* | 0.011 | 0.0064 | 0.03 | 0.0071 | 0.02 | u
CCCOc1ccc(C(=O)NNC(=O)CCNC(=O)c2ccco2)cc1OC | i | i | i | i | i | x | x | x | x | x | x | x
CC1(c2ccc(OC(F)F)cc2)NC(=O)N(CC(=O)Nc2ccc(Cl)cc2F)C1=O (configuration not stated) | i | i | i | i | i | x | x | x | x | x | x | x
CCN(Cc1cnn(C)c1)C(=O)c1ccc2nc(Cc3cccc(Cl)c3)oc2c1 | i | i | i | i | i | x | x | x | x | x | x | x
COc1c(Br)cc(Br)cc1C(=O)Nc1ccccc1N1CCCC1 | i | i | i | i | i | x | x | x | x | x | x | x
CC(C)=CCC/C(C)=C/COc1ccc2ccc(=O)oc2c1 | i | i | i | i | i | 0.47 | x | x | x | x | x | x
CCc1ccc(-c2nc(SCC(=O)N(CC)C3CCS(=O)(=O)C3)n[nH]2)cc1 (configuration not stated) | i | i | i | i | i | x | x | x | x | x | x | x
CNC(=O)c1[nH]cnc1C(=O)Nc1ccc(Cl)cc1 | i | i | i | i | i | 3 | x | x | x | x | x | x
CCCn1c(N)c(C(=O)CSc2nnc(Cc3ccccc3)o2)c(=O)n(C)c1=O | i | i | i | i | i | -8.8* | 0.0068 | 0.0049 | 0.02* | 0.0086 | 0.015* | 0.012
COc1ccc(SC[C@H](CC(C)C)N2CCN(CCc3ccccc3)CCC2=O)cc1 | i | i | i | i | i | -4.6* | 0.0061 | 0.0036 | u | 0.0058* | 0.013* | 0.0087
COCCCn1[nH]c2c3c(ccc2c1=O)C(=O)c1ccccc1C3=O | i | i | i | i | i | x | 0.005 | u | 0.03 | 0.008 | 0.019 | 0.012
Oc1ccccc1/C=N/NC(=S)NC1CC2CC1C1C=CCC21 (configuration not stated) | i | i | i | i | i | 15* | 0.01 | 0.014* | 0.032 | 0.013* | 0.032* | u
O=C(O)CCCN(Cc1cccc(Br)c1)S(=O)(=O)c1ccc(Br)cc1 | i | i | i | i | i | -5.5* | 0.0084 | 0.0062 | 0.029* | 0.0037 | 0.012* | 0.011
CC(=O)NC1=NN(C(C)=O)C2(S1)C(=O)N(C(C)C)c1ccc(C)cc12 (configuration not stated) | i | i | i | i | i | x | 0.0067 | 0.0049 | 0.029 | 0.0082 | 0.019 | 0.011
COc1cccc(CN(C)C(=O)c2ccc(NC(=O)CC3SC(N4CCCC4)=NC3=O)cc2)c1OC (configuration not stated) | i | i | i | i | i | x | x | x | x | x | x | x
CCCc1c(-c2ccc(O)cc2)nn(-c2ccc(O)cc2)c1-c1ccc(O)cc1 | i | i | i | i | i | -2.5* | 0.0072 | 0.0046 | 0.033 | u | 0.019 | 0.01
CC(=O)C1=C(C)OC(N)=C(C#N)C1c1cc([N+](=O)[O-])ccc1Cl (configuration not stated) | i | i | i | i | i | x | x | x | x | x | x | x
Clc1ccc(-c2nsc(N3CCOCC3)n2)c(Cl)c1 | i | i | i | i | i | x | x | x | x | x | x | x
COc1ccccc1C(C(=O)NCc1ccccc1)N(C(=O)c1csnn1)C1CC1 (configuration not stated) | i | i | i | i | i | x | x | x | x | x | x | x
COC(=O)c1c(NS(=O)(=O)c2ccc3ccccc3c2)sc2c1CCCC2 | i | i | i | i | i | 27* | 0.0071 | 0.065* | 0.058* | 0.057* | 0.057* | 0.039*
SMILES | RGS4 pot | MrgX1 PAM | MrgX1 antag | MrgX1 agonist | RGS4 inh | KCC2 mod | KCC2 secondary | KCC2 bumet counter | KCC2 secondary2 | HEK293 Tl flux | KCC2 retest ouab | HEK293 Tl flux2
Cc1c(N2C(=O)/C(=C\c3ccccc3O)SC2=S)c(=O)n(-c2ccccc2)n1C | i | i | i | i | i | 52* | 0.027* | 0.062* | 0.068* | 0.068* | 0.063* | 0.064*
CCC(C)Sc1cccc(-c2nc3ccc(Cl)cn3c2NCc2ccccc2)c1 (configuration not stated) | i | i | i | i | i | x | x | x | x | x | x | x
O=C(Nc1nc(-c2ccccc2)cs1)C1COc2ccccc2O1 (configuration not stated) | i | i | i | i | i | 0.17 | x | x | x | x | x | x
COc1ccc(C(=O)NC(=S)NNC(=O)c2ccc3ccccc3n2)cc1 | i | i | i | i | i | 57* | u | 0.072* | u | 0.067* | 0.063* | 0.042*
Nc1nonc1C(=O)NCCNC(=O)c1ccc(Cl)cc1 | i | i | i | i | i | x | x | x | x | x | x | x
CCOC(=O)N1CCN(C(=O)c2ccc(OC)cc2)CC1 | i | i | i | i | i | 0.008 | x | x | x | x | x | x
N=C1/C(=C\c2ccc(OC(=O)c3ccco3)cc2)C(=O)N=C2SC=NN12 | i | x | x | x | i | -1.4 | x | x | x | x | x | x

High-throughput results (PubChem)
